Assay outcomes (PubChem)
SR-BI HDL uptake – inhibitors of mouse SR-BI mediated HDL lipid uptake. inhibition, % at 12.5 µM. actives 0.96% (n = 320,000). Q61009. ldlA[mSR-BI] CHO cells, DiI-HDL uptake fluorescence, 3 h;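 active = mean replicate inhibition of at least 70% and a set share of replicates each scoring 70 or more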;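 note: 0% = median of neutral control wells and 100% = median of positive control wells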
SR-BI DiI-HDL act – enhances SR-BI lipid uptake from DiI-HDL | CHO ldlA[mSR-BI] cells, DiI-HDL uptake fluorescence, 3 h; 100 = double the neutral-control signal | activation, % at 12.5 µM | actives 0.096% (n = 320,000) | AID 504775;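 active = mean replicate activation of at least 60% and every replicate at or above 60%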;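 note: 0% = median plate neutral-control signal and 100% = twice that signal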
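System: CHO ldlA[mSR-BI] cells / Medium: HEPES-buffered (25 mM, pH 7.4) F12 plus 0.5% BSA / Probe or stimulus: labelled HDL, 10 µg/mL / Doses: single compound concentration, delivered by pin transfer / Schedule: 3 h, 37 °C / Measured by: DiI fluorescence, bottom read / Measure: cell-associated DiI fluorescence as measure of HDL uptake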
RAD54 branch – inhibitors of human RAD54 branch migration. actives 0.14% (n = 360,000). RAD54 Holliday junction branch migration, FAM/BHQ fluorescence. inhibition, % at 10.4 µM;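 active = mean normalized replicate activity at least 40 and at least half of replicates scoring 40 or more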;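 note: 0% = median of neutral control wells and 100% = median of positive control wells; inhibitors cause a drop in the FAM fluorescence signal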
Target sequence (Q92698 whole entry, looked up): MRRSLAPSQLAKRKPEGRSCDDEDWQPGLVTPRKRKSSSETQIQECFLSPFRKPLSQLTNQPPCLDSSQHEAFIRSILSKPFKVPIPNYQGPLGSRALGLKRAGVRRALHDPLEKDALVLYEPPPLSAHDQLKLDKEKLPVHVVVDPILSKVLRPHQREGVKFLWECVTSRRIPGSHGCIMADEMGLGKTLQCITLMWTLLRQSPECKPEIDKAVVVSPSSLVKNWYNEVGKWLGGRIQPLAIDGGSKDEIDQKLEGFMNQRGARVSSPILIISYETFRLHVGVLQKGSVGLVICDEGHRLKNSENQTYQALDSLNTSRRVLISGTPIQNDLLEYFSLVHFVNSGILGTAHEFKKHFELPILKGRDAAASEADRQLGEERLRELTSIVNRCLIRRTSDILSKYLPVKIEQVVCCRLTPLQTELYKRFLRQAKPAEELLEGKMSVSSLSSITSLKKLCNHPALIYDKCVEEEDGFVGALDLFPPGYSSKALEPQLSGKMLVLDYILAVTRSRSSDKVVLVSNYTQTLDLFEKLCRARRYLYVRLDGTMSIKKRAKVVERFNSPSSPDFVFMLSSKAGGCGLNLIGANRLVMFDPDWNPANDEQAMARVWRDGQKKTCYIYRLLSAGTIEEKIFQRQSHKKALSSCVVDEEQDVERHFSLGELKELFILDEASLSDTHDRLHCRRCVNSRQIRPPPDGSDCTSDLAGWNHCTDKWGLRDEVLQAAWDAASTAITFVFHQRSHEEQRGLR
S100A4 inh HTS – inhibitors of human S100A4 binding to myosin IIA peptide; S100A4/TAMRA-MyoIIA peptide fluorescence polarization; inhibition, % at 10.7 µM; AID 652163; actives 0.14% (n = 360,000); P26447;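 active = mean inhibition of at least 70% across replicates, with every replicate also reaching that level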
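incubation = readout 5 min after mixing, signal stable up to 60 min | system = S100A4 monomer protein | buffer or medium = HEPES pH 7.2 with CaCl2, KCl, NaCl, DTT, Triton | benchmarks = neutral control DMSO, positive control TFP | also added = fluorescent myosin IIA peptide, 5 nM | compound dosing = one concentration per compound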
dFosB act-1 – enhances mouse delta FosB homodimer DNA binding; purified delta FosB, TAMRA-CDK5 oligo fluorescence polarization; percent of positive-control signal above neutral wells; activation, % at 25 µM; actives 0.99% (n = 340,000); AID 493131;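 active = mean activation above about 17%, with every replicate also reaching it, limit read from the data, passing the limit was not always enough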
PvdQ acylase – P. aeruginosa PvdQ acylase inhibition; purified PvdQ acylase, fluorescence plate reader; inhibition, % at 10 µM; actives 0.063% (n = 340,000); AID 488965; in the data active = inhibition above about 30%, passing the limit was not always enough;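 note: 0% = vehicle neutral wells and 100% = reference inhibitor wells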
dFosB act-2 – enhances mouse delta FosB homodimer binding to DNA | purified delta FosB, TAMRA-CDK5 oligo fluorescence polarization; normalised: neutral wells 0, positive control 100 | activation, % at 24.9 µM | 2,400 tested, under 10 active | shares compounds with dFosB act-1;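 active = highest replicate activation at or above 34% and every replicate reaching that threshold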;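 note: higher polarization means more probe DNA bound by delta FosB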
Active calls of the source: *; · = no result shown. Most compounds without a hit are left out; they make up all but 1.6% or so of the library.

SMILES	SR-BI HDL uptake	SR-BI DiI-HDL act	RAD54 branch	S100A4 inh HTS	dFosB act-1	PvdQ acylase	dFosB act-2
COc1ccc(NC(=O)Cc2csc(NC(=O)Nc3ccccc3OC)n2)c(OC)c1	64.0	-64.0	5.2	-5.3	-3.1	-0.6	·
CCCc1cc(=O)[nH]c(SCC(=O)Nc2cccc3ccccc23)n1	2.0	-2.0	-7.1	0.2	21.7*	-15.0	1.9
O=C(CSc1ncnc2c1oc1ccccc12)Nc1nc2ccccc2s1	-5.6	5.6	-2.9	-1.9	33.3*	-6.0	2.2
Cc1ccccc1COc1cccc(/C=N/NC(=O)c2nnn(-c3nonc3N)c2C)c1	1.5	-1.5	-3.1	-8.0	24.4*	-13.1	-0.1
COc1ccc(-c2ccc([C@@H]3[C@@H](C#N)N(C(=O)NC4CCCC4)[C@H]3CO)cc2)cc1	·	·	5.6	-0.2	·	·	·
O=C(C1=C[C@@H](c2ccc(C(F)(F)F)cc2)C[C@@H](OCc2ccc(CO)cc2)O1)N1CCCCCCC1	·	·	-8.3	-10.4	·	·	·
C[C@@H]1CN([C@@H](C)CO)C(=O)Cc2cc(NC(=O)C3CC3)ccc2O[C@H]1CN(C)S(=O)(=O)c1ccc(Cl)cc1	·	·	-8.8	-5.0	·	·	·
Cc1nn(CC(=O)NCCc2cccs2)c(=O)c2cc3ccccc3n12	-2.8	2.8	2.1	-4.1	26.4*	-7.1	3.8
Cc1ccc(S(=O)(=O)NNC(=O)c2c(O)c3ccccc3[nH]c2=O)cc1	·	·	2.8	-4.3	20.7*	-12.4	0.8
CCCC(C(=O)NC1CCCC1)N(C(=O)c1snc(C(N)=O)c1N)c1ccc(F)cc1 (stereo unspecified)	0.7	-0.7	-2.0	-0.1	24.1*	-3.5	1.7
O=C(NNC(=O)c1cc2ccccc2cc1O)Nc1ccc(Br)cc1	7.7	·	-3.5	-1.7	15.0	-7.1	·
COCC#Cc1ccc2c(c1)O[C@@H](CN(C)S(=O)(=O)c1ccc(C)cc1)[C@@H](C)CN([C@H](C)CO)S2(=O)=O	·	·	-8.0	-8.7	·	·	·
O=C(Cn1c2ccccc2c(=O)c2ccccc21)Nc1cccc(F)c1	-21.4	21.4	·	1.6	37.3*	-10.6	3.6
COCCn1c(N)c(N(Cc2ccccc2)C(=O)c2ccc(-c3ccc(Cl)cc3)o2)c(=O)[nH]c1=O	21.1	-21.1	-1.6	-4.5	23.2*	11.8	0.7
NS(=O)(=O)c1ccc(CCNC(=O)c2ccc(NC3=NC4CS(=O)(=O)CC4S3)cc2)cc1 (stereo unspecified)	-1.3	1.3	-1.7	·	17.9*	-10.8	4.9
COc1ccc(S(=O)(=O)N(C)C[C@H]2OCCCC[C@@H](C)Oc3ccc(NC(=O)CCC(F)(F)F)cc3C(=O)N([C@@H](C)CO)C[C@@H]2C)cc1	·	·	-1.1	-6.5	·	·	·
Cc1cc(C)cc(NC(=O)Cn2nnc(C(=O)NCc3ccco3)c2N)c1	-3.8	3.8	-3.1	-8.8	31.5*	6.5	6.9
COCCn1c(=NC(=O)/C=C/c2ccccc2Cl)sc2cc(NC(C)=O)ccc21	57.9	-57.9	·	·	26.5*	-7.6	-2.2
O=C(CSc1nn(-c2ccc(F)cc2)c(=S)s1)N1CCN(C(=O)c2ccco2)CC1	69.1	-69.1	-4.1	·	-3.7	-6.6	·
CNC(=O)C[C@H]1CC[C@@H]2[C@H](COc3ccc(NC(=O)c4cccc(F)c4)cc3C(=O)N2C)O1	·	·	-4.4	-2.6	·	·	·
Cc1ccc(-c2nnn(CC(=O)NC3CCCc4ccccc43)n2)cc1 (stereo unspecified)	-10.3	10.3	3.3	·	25.1*	1.3	-1.1
CC(=O)N1[C@@H](CO)[C@H](c2ccccc2)C12CN(C(=O)Nc1ccccc1F)C2	·	·	·	0.9	·	·	·
O=S(=O)(c1ccc(Cl)cc1)N1CCc2ccccc21	-14.8	14.8	-6.5	-83.5	17.7*	-9.3	-10.5
CC(=O)Nc1ccc(NS(=O)(=O)c2ccc3c(c2)n(C)c(=O)n3C)cc1	-14.5	14.5	-6.6	4.4	-9.9	-5.9	·
COc1ccc(-c2nc(Cc3ccc(Cl)cc3)no2)cc1OC	6.4	-6.4	-4.7	·	50.4*	-0.4	-0.3
SMILES	SR-BI HDL uptake	SR-BI DiI-HDL act	RAD54 branch	S100A4 inh HTS	dFosB act-1	PvdQ acylase	dFosB act-2
O=C(Cc1ccccn1)N[C@@H]1CC[C@@H](CCn2cc(-c3ccccc3)nn2)O[C@@H]1CO	·	·	7.7	10.1	·	·	·
Cc1nc(SCC(=O)NC(C)c2ccccc2)c2oc3ccccc3c2n1 (stereo unspecified)	6.9	-6.9	-10.3	·	34.5*	-13.3	3.1
CN(C)c1ccc(-c2nc3ccccc3n2C)cc1	30.8	-30.8	-0.6	·	2.0	-9.0	·
O=C(Cc1ccccc1)N1CC2(C1)[C@H](c1ccccc1)[C@@H](CO)N2S(=O)(=O)Cc1ccccc1	·	·	·	11.0	·	·	·
O=C(O)CCNc1nc(-c2ccccc2)nc2ccccc12	6.5	-6.5	3.2	·	-2.7	-15.2	·
O=C(Nc1ccc2oc(-c3ccccc3)nc2c1)c1ccc2c(c1)OCCO2	36.0	-36.0	12.8	·	41.6*	-10.5	2.9
O=c1[nH]c(-c2ccc(F)cc2)nc2c1sc(=S)n2-c1ccccc1	10.9	-10.9	-5.0	-6.3	23.6*	3.7	2.6
O=C(N/N=C/c1cc([N+](=O)[O-])ccc1O)NC12CC3CC(CC(C3)C1)C2	5.0	-5.0	·	1.3	2.8	-6.2	·
C[C@@H]1CN([C@@H](C)CO)C(=O)c2cccc(NC(=O)Nc3ccc4c(c3)OCO4)c2O[C@@H]1CN(C)S(=O)(=O)c1cccs1	·	·	1.8	2.8	·	·	·
COC(=O)c1ccc(C2C(Oc3ccc(OC)cc3)C(=O)N2CCc2ccc(F)cc2)cc1 (stereo unspecified)	19.7	-19.7	·	·	23.2*	-8.6	-0.6
C#CCOCCOCCOCCNc1nc(N2CCN(C(=O)[C@H]([C@@H](C)CC)n3cc([C@@H](N)CC(C)C)nn3)CC2)nc(N2CCN(C(=O)[C@H]([C@@H](C)CC)n3cc([C@@H](N)CC(C)C)nn3)CC2)n1	-26.5	26.5	6.5	-6.6	30.7*	-3.9	0.0
C#CCOCCOCCOCCNc1nc(N2CCN(C(=O)C([C@@H](C)O)n3cc([C@@H](N)CCCCN)nn3)CC2)nc(N2CCN(C(=O)C([C@@H](C)O)n3cc([C@@H](N)CCCCN)nn3)CC2)n1 (stereo partly specified)	-45.7	45.7	-5.7	16.1	-8.8	-15.9	·
COc1cccc(CC(=O)n2nc(N)c3cc4ccc(OC)cc4nc32)c1	-26.7	26.7	-7.1	-3.1	32.2*	-12.2	4.5
O=C1C(c2ccccc2)SC(=Nc2ccccc2)N1S(=O)(=O)c1ccccc1 (stereo unspecified)	13.2	-13.2	2.1	·	20.9*	0.2	4.2
COc1ccc(S(=O)(=O)Nc2ccc3c(c2)CC(=O)N([C@H](C)CO)C[C@H](C)[C@@H](CN(C)S(=O)(=O)c2ccc(F)cc2)O3)cc1	·	·	-11.2	·	·	·	·
O=C(C[C@@H]1CC[C@@H]2[C@H](COC[C@H](O)CN2C(=O)c2ccc3c(c2)OCO3)O1)NCCN1CCCC1	·	·	·	-58.8	·	·	·
CCN(CC(=O)Nc1ccccc1C(F)(F)F)C(=O)CCc1nc2sc3c(c2c(=O)[nH]1)CCCC3	24.4	-24.5	0.6	-2.1	2.1	3.6	·
C#CCOCCOCCOCCNc1nc(N2CCN(C(=O)[C@H](CCCN=C(N)N)n3cc(C(N)[C@H](C)CC)nn3)CC2)nc(N2CCN(C(=O)[C@H](CCCN=C(N)N)n3cc(C(N)[C@@H](C)CC)nn3)CC2)n1 (stereo partly specified)	-8.9	8.9	-1.0	·	21.5*	-13.6	-4.7
O=C(Nc1ccc2oc(-c3ccccc3F)nc2c1)c1cncc(Br)c1	46.3	-46.3	-1.3	·	22.3*	-1.8	1.2
